ChEMBL document CHEMBL5715938, “The protein kinase Cbeta-selective inhibitor, Enzastaurin (LY317615.HCl), suppresses signaling through the AKT pathway, induces apoptosis, and suppresses growth of human colon cancer and glioblastoma xenografts” (Cancer Res, 2005)
Active and inactive are the calls of the source. The calls are words filed in the database; no cut-off is given here.

What was measured:
[1] = target: Glycogen synthase kinase-3 beta (Homo sapiens) (UniProt P49841); test: Inhibition of GSK3beta phosphorylation at serine 9 residue in human HCT-116 cells at 1 micromol/L by Western blotting analysis; assay type: cell-based; details: dose 1.0 µmol/L, time <= 4.0 hrs, TDE = time-dependent effect
Summary of the method: (§1)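 Cultured tumor cells treated with 1 μmol/L drug; lysates in cell extraction buffer with protease inhibitors, western blotted with phospho-specific antibodies (pGSK3β Ser9, pAKT Thr308, phospho-ERK) alongside total GSK3β/AKT.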

[2] = system: U-87 MG; test: Antiproliferative activity against human U-87 MG cells assessed as reduction in cell growth upto 10 uM measured after 6 days by propidium iodide staining based analysis; assay type: functional; details: U-87MG ATCC, time 6.0 day
Summary of the method: (§2)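 ATCC-sourced lines grown without antibiotics; 1,000 cells/well in 1% FBS medium, refed ±drug on days 1 and 4 over a 6-day course. On day 7, propidium iodide (10 μg/mL in D-PBS) read after 30 min for nonviable cells, plate frozen at -80°C 2 h, thawed and reread; proliferative index = postfreeze minus prefreeze signal.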

[3] = system: HCT-116; test: Antiproliferative activity against human HCT-116 cells assessed as reduction in cell growth upto 10 uM measured after 6 days by propidium iodide staining based analysis; assay type: functional; details: time 6.0 day; summary of the method: as §2
[4] = system: MOLT-4; test: Antiproliferative activity against human MOLT-4 cells assessed as reduction in cell growth upto 10 uM measured after 6 days by propidium iodide staining based analysis; assay type: functional; details: time 6.0 day; summary of the method: as §2
[5] = system: Malme-3M; test: Antiproliferative activity against human Malme-3M cells assessed as reduction in cell growth upto 10 uM measured after 6 days by propidium iodide staining based analysis; assay type: functional; details: time 6.0 day; summary of the method: as §2
[6] = system: 786-0; test: Antiproliferative activity against human 786-0 cells assessed as reduction in cell growth upto 10 uM measured after 6 days by propidium iodide staining based analysis; assay type: functional; details: time 6.0 day; summary of the method: as §2
[7] = system: A498; test: Antiproliferative activity against human A498 cells assessed as reduction in cell growth upto 10 uM measured after 6 days by propidium iodide staining based analysis; assay type: functional; details: time 6.0 day; summary of the method: as §2
[8] = system: TK-10; test: Antiproliferative activity against human TK-10 cells assessed as reduction in cell growth upto 10 uM measured after 6 days by propidium iodide staining based analysis; assay type: functional; details: time 6.0 day; summary of the method: as §2
[9] = system: U-87 MG; test: Induction of apoptosis in human U-87 MG cells assessed as increase in oligonucleosomal fragmentation at 1 to 4 micromol/L incubated for 48 hrs by ELISA method; assay type: functional, cell-based; details: U-87MG ATCC, dose 1-4 µmol/L
Summary of the method: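 Oligonucleosomal fragmentation by Cell Death Detection ELISA-plus; 5,000 cells/well in 1% FBS medium, treated 48 h (range studied 0.1–10 μmol/L); absorbance normalized to control-treated cells to give nucleosomal enrichment factor.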

[10] = target: Protein kinase C iota type (Homo sapiens) (UniProt P41743); test: Inhibition of PKCIota (unknown origin) at 1 micromol/L relative to control; details: dose 1.0 µmol/L
Summary of the method: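 Commercial kinase profiling panel run by the provider's protocol at a single inhibitor concentration of 1 µmol/L. Activity expressed as percent of kinase activity without inhibitor.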

[11] = target: Inhibitor of nuclear factor kappa-B kinase subunit beta (Homo sapiens) (UniProt O14920); test: Inhibition of IKKbeta (unknown origin) at 1 micromol/L relative to control; details: dose 1.0 µmol/L
Summary of the method: (§3)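 Upstate Kinase Profiler panel at 1 μmol/L drug, run per provider; data expressed as percent of kinase activity without drug.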

[12] = target: Mitogen-activated protein kinase 11 (Homo sapiens) (UniProt Q15759); test: Inhibition of SAPK2b (unknown origin) at 1 micromol/L relative to control; details: dose 1.0 µmol/L
Summary of the method: (§4)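 Commercial kinase profiler panel run to the provider's protocol, with the compound tested at 1 µmol/L. Activity is expressed as percent of kinase activity without compound.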

[13] = target: Mitogen-activated protein kinase 12 (Homo sapiens) (UniProt P53778); test: Inhibition of SAPK3 (unknown origin) at 1 micromol/L relative to control; details: dose 1.0 µmol/L; summary of the method: as §4
[14] = target: Fibroblast growth factor receptor 3 (Homo sapiens) (UniProt P22607); test: Inhibition of FGFR3 (unknown origin) at 1 micromol/L relative to control; details: dose 1.0 µmol/L; summary of the method: as §3
[15] = system: U-87 MG; test: Inhibition of ERK in human U-87 MG cells at 1 micromol/L measured upto 4 hrs by Western blotting analysis; assay type: cell-based; details: dose 1.0 µmol/L; summary of the method: as §1
[16] = system: HCT-116; test: Inhibition of ribosomal protein S6 phosphorylation at serine 240/244 residue in human HCT-116 cells at 1 micromol/L upto 4 hrs by Western blotting analysis; assay type: cell-based; details: dose 1.0 µmol/L
Summary of the method: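 HCT116 cells from ATCC were grown in FBS-containing medium without antibiotics. They were lysed in cell extraction buffer with protease inhibitor cocktails, and protein was measured by DC assay. Western blotting used phospho-S6 Ser240/244 and total S6 ribosomal protein antibodies.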

[17] = Plasma concentration in athymic nude mouse xenografted with human HCT-116 cells at 75 mg/kg, po administered twice daily measured after 1 hr by LC-MS analysis; assay type: ADME, organism-based
Summary of the method: (§5)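 Female athymic nude mice, 6–8 weeks old, received 5 million HCT116 cells s.c. in the flank in 1:1 serum-free medium and matrigel (n = 9 per group). Dosing began at a group mean tumor volume of 100 mm³: 75 mg/kg twice daily by gavage, suspended in 10% acacia in water. Plasma was taken on days 1 and 21 at 0.5–12 h post-dose and measured by LC-MS/MS.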

[18] = Plasma concentration in athymic nude mouse xenografted with human HCT-116 cells at 75 mg/kg, po administered twice daily measured after 2 hrs by LC-MS analysis; assay type: ADME, organism-based; summary of the method: as §5
[19] = system: U-87 MG; test: Antitumor activity against human U-87 MG cells xenografted in athymic nude mouse assessed as reduction in GSK3beta phosphorylation at serine 9 residue at 75 mg/kg, po administered twice daily measured after 2 to 8 hrs by ELISA method relative to control; assay type: functional, U-87MG ATCC; design: scale not given: the % may be the effect or the level left; details: time 2-8 hrs
Summary of the method: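 U87MG-bearing nude mice, 75 mg/kg twice daily by gavage; on day 21 tumors harvested 2, 4 or 8 h post-dose, lysates measured by pGSK3β Ser9 ELISA versus vehicle tumors; Dunnett's method, ANOVA.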

[20] = system: HCT-116; test: Antitumor activity against human HCT-116 cells xenografted in athymic nude mouse assessed as reduction in GSK3beta phosphorylation at serine 9 residue at 75 mg/kg, po administered twice daily measured after 2 to 4 hrs by ELISA method relative to control; assay type: functional; design: scale not given: the % may be the effect or the level left; details: time 2-4 hrs
Summary of the method: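 HCT116-bearing nude mice, 75 mg/kg by gavage; tumors and PBMCs harvested 0.5, 2, 4, 8 h post-dose, n = 5 per time point. PBMCs from five mice pooled via CPT tube. Lysates assayed by pGSK3β Ser9 immunometric ELISA (tumor 400–600 μg, PBMC 50–100 μg protein/well); percent of vehicle control, Dunnett/ANOVA.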

[21] = target: Glycogen synthase kinase-3 beta (Homo sapiens) (UniProt P49841); details: U-87 MG, dose 1.0 µmol/L, time <= 4.0 hrs
[22] = Antitumor activity against human HCT116 cells implanted in athymic nude mouse assessed as reduction in GSK3beta phosphorylation at serine 9 residue at 75 mg/kg, po administered twice daily measured after 2 to 4 hrs by ELISA method relative to control; design: scale not given: the % may be the effect or the level left; details: time 2-4 hrs

Glycogen synthase kinase-3 beta (Homo sapiens), sequence (P49841 whole entry, looked up): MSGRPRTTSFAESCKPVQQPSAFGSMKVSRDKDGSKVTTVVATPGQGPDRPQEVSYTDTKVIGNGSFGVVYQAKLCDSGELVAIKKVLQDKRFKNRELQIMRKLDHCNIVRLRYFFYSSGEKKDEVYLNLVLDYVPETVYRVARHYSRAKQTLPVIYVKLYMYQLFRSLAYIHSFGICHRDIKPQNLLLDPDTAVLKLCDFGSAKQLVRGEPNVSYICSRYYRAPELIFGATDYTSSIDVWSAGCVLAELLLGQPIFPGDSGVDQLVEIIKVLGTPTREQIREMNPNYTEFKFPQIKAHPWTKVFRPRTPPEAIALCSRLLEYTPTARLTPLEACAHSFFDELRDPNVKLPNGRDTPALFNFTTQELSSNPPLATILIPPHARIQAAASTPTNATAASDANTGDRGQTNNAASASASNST
Inhibitor of nuclear factor kappa-B kinase subunit beta (Homo sapiens), sequence (O14920 whole entry): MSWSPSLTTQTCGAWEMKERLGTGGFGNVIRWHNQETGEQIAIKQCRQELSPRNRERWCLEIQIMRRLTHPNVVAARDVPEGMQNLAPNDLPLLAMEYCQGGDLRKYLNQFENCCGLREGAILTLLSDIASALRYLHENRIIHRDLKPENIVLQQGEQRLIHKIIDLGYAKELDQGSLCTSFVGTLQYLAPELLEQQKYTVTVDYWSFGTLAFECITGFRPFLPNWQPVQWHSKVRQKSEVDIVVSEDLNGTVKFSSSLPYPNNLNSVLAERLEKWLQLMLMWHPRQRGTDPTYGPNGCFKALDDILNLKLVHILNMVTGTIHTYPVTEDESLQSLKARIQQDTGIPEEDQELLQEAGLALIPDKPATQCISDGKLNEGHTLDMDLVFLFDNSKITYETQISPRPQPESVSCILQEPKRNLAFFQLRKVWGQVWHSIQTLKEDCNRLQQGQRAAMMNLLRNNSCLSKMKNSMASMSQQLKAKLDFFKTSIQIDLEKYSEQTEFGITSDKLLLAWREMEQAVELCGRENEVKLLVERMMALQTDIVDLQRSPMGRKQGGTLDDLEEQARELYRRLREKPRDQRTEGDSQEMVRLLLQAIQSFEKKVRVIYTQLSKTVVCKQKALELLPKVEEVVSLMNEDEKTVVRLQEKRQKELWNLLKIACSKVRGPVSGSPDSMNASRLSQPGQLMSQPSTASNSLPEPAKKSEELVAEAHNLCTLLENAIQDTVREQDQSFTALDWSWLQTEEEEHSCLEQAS
Fibroblast growth factor receptor 3 (Homo sapiens), sequence (P22607 23-806 limits assumed): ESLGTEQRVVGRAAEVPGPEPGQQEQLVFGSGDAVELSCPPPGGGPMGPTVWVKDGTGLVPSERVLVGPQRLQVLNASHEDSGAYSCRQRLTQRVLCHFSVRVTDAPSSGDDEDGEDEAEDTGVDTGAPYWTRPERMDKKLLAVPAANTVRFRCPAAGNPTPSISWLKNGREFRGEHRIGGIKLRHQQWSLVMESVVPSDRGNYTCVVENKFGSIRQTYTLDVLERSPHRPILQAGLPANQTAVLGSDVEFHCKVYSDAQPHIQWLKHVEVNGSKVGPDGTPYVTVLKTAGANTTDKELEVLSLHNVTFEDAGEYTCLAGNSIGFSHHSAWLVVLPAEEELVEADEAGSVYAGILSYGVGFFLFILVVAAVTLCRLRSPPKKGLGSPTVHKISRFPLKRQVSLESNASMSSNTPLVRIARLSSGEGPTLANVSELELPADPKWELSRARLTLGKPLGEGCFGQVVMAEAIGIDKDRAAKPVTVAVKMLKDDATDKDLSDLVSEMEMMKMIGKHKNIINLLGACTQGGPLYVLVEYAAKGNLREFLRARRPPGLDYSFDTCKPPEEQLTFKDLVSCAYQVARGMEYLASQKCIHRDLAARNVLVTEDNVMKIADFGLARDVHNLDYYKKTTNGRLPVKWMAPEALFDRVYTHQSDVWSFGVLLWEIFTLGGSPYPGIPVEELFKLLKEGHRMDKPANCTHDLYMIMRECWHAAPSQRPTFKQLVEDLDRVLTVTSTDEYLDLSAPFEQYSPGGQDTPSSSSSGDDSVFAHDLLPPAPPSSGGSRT
Mitogen-activated protein kinase 11 (Homo sapiens), sequence (Q15759 whole entry): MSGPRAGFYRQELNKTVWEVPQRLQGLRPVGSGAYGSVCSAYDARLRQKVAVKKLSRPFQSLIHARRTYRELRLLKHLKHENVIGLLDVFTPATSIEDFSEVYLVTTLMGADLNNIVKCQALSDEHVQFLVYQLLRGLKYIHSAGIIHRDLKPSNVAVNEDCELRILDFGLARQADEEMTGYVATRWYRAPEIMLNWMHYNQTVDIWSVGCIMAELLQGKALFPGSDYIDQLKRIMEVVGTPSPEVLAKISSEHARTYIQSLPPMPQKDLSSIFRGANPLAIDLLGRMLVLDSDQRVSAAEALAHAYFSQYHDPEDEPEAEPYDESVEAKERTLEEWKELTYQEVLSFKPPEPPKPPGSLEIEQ
Mitogen-activated protein kinase 12 (Homo sapiens), sequence (P53778 whole entry): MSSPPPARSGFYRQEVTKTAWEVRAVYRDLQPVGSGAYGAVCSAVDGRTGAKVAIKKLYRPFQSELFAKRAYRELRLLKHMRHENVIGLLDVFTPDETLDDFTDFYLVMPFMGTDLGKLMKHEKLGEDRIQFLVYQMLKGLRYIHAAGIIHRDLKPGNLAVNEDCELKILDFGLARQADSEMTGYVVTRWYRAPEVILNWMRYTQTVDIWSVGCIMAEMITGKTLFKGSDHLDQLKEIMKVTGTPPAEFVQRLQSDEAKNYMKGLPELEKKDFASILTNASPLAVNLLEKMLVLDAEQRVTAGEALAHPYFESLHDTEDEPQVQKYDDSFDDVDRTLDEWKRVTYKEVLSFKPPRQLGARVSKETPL
Protein kinase C iota type (Homo sapiens), sequence (P41743 whole entry): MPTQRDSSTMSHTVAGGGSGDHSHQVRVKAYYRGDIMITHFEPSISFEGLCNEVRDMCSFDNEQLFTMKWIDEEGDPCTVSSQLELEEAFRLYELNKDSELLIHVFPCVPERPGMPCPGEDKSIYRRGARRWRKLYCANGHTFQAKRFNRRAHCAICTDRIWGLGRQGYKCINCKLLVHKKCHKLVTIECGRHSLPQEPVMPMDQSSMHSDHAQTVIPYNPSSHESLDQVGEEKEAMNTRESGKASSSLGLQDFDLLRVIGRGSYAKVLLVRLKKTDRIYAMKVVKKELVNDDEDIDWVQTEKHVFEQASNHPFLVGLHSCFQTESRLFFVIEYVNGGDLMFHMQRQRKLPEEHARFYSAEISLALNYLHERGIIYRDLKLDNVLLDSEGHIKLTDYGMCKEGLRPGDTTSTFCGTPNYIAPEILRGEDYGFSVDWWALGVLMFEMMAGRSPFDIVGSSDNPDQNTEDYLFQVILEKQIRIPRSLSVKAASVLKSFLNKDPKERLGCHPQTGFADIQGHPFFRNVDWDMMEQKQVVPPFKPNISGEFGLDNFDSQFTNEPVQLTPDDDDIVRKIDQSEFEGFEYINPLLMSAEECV

Cl.Cn1cc(C2=C(c3cn(C4CCN(Cc5ccccn5)CC4)c4ccccc34)C(=O)NC2=O)c2ccccc21 [ENZASTAURIN HYDROCHLORIDE]
inhibition [1]: Tde | Activity [2]: Active | Activity [3]: Active | Activity [4]: Active | Activity [5]: inactive | Activity [6]: inactive | Activity [7]: inactive | Activity [8]: inactive | Activity [9]: Active | % control activity [10]: 91% | % control activity [11]: 116% | % control activity [12]: 96% | % control activity [13]: 88% | % control activity [14]: 82% | inhibition [15]: inactive | inhibition [16]: Active | concentration at 1 h [17]: 3000 nM | concentration at 2 h [18]: 2000 nM | Activity [19]: >50% | Activity [20]: >60% | inhibition [21]: Active | Activity [22]: >60%
